Consider 3 compounds from ChEMBL document CHEMBL1152541, “Staurosporine tethered peptide ligands that target cAMP-dependent protein kinase (PKA): optimization and selectivity profiling” (Bioorg Med Chem, 2009).

Assay [1] concerns the target Tyrosine-protein kinase ABL1 (Homo sapiens) (UniProt P00519). Description: Binding affinity to human ABL1 at 500 nM by cell-based competition binding assay relative to control in presence of DTT. In outline:
(§1)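 Kinase binding profiling ran on a commercial (Ambit) competitive binding screen against a panel of 90 kinases. The screen used reducing conditions with 7.5 mM DTT. To withstand the DTT, the bivalent ligand was tested as its amide isostere, with the disulfide replaced. A staurosporine derivative carrying a 3 β-alanine linker was run as the reference compound.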

Assay [2] addresses Cyclin-dependent kinase 2 (Homo sapiens) (UniProt P24941). Description: Binding affinity to human CDK2 at 500 nM by cell-based competition binding assay relative to control in presence of DTT. In outline: as §1
Assay [3] deals with T1, Serine/threonine-protein kinase Chk1 (Homo sapiens) (UniProt O14757).
T1 sequence (whole entry): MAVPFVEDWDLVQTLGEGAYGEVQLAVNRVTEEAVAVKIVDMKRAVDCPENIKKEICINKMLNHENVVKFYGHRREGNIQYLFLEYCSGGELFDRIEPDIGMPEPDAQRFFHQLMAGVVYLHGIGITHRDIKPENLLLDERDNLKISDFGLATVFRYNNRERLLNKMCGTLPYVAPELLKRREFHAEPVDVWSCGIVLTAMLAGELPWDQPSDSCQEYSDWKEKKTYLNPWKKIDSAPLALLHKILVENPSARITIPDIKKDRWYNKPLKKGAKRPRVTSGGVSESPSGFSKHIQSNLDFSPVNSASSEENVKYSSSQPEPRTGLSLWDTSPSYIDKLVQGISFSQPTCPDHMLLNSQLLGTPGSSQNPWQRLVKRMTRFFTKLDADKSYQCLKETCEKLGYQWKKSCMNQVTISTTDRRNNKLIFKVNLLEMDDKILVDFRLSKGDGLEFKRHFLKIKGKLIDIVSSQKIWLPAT
Description: Binding affinity to human CHEK1 at 500 nM by cell-based competition binding assay relative to control in presence of DTT. Put shortly:
(§2)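 Commercial (Ambit) competitive kinase-binding panel of 90 kinases measured the binding profile. Run under reducing conditions of 7.5 mM DTT. Binding is expressed relative to control.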

For assay [4], the target named is Proto-oncogene tyrosine-protein kinase Src (Homo sapiens) (UniProt P12931). Description: Binding affinity to human SRC at 500 nM by cell-based competition binding assay relative to control in presence of DTT.
Assay [5] has as its target Mitogen-activated protein kinase 3 (Homo sapiens) (UniProt P27361). The assay is described as follows: Binding affinity to human ERK1 at 500 nM by cell-based competition binding assay relative to control in presence of DTT. Put shortly:
as §2

For assay [6], the target named is T2, 3-phosphoinositide-dependent protein kinase 1 (Homo sapiens) (UniProt O15530).
T2 sequence (whole entry): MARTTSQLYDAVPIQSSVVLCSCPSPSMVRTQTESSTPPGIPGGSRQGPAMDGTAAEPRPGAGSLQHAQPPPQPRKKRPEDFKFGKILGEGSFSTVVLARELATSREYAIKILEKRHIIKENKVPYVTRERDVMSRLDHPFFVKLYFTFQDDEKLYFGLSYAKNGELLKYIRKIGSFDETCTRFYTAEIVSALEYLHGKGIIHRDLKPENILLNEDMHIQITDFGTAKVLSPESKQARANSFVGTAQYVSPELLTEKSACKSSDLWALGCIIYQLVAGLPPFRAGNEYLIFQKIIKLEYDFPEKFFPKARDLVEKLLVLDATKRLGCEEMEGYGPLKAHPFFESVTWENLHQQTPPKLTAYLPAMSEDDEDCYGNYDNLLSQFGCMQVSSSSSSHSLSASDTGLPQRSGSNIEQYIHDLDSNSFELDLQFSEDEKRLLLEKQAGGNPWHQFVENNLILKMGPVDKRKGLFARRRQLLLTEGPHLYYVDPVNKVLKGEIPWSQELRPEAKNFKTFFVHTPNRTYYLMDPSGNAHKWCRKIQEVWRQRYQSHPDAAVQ
Description: Binding affinity to human PDPK1 at 500 nM by cell-based competition binding assay relative to control in presence of DTT.

Assay [7] deals with Dual specificity mitogen-activated protein kinase kinase 1 (Homo sapiens) (UniProt Q02750). Description: Binding affinity to human MEK1 at 500 nM by cell-based competition binding assay relative to control in presence of DTT. Put shortly: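 Kinase binding profile from a commercial panel of 90 kinases, run as a competitive binding assay. The panel was screened under reducing conditions of 7.5 mM DTT. Signal was compared with the untreated control.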
Dual specificity mitogen-activated protein kinase kinase 1 (Homo sapiens), sequence (Q02750 whole entry): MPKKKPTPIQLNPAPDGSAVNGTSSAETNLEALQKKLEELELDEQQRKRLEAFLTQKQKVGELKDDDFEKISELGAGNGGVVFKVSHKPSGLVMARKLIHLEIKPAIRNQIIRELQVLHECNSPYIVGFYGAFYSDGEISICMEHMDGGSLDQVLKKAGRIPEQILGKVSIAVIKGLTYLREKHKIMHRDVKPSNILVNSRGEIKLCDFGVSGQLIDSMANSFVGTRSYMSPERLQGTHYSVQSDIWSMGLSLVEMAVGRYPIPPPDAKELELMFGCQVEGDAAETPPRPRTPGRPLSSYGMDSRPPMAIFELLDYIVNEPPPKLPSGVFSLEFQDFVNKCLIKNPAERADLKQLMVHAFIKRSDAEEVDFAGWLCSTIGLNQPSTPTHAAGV

Assay [8] deals with Serine/threonine-protein kinase pim-3 (Homo sapiens) (UniProt Q86V86). Description: Binding affinity to human PIM3 at 200 nM by cell-based competition binding assay relative to control in presence of DTT.
The target of assay [9] is Angiopoietin-1 receptor (Homo sapiens) (UniProt Q02763). The assay is described as follows: Binding affinity to human TIE2 at 200 nM by cell-based competition binding assay relative to control in presence of DTT.
The target in assay [10] is Tyrosine-protein kinase receptor UFO (Homo sapiens) (UniProt P30530). The assay is described as follows: Binding affinity to human AXL at 200 nM by cell-based competition binding assay relative to control in presence of DTT. Put shortly: as §1
Tyrosine-protein kinase receptor UFO (Homo sapiens), sequence (P30530 whole entry): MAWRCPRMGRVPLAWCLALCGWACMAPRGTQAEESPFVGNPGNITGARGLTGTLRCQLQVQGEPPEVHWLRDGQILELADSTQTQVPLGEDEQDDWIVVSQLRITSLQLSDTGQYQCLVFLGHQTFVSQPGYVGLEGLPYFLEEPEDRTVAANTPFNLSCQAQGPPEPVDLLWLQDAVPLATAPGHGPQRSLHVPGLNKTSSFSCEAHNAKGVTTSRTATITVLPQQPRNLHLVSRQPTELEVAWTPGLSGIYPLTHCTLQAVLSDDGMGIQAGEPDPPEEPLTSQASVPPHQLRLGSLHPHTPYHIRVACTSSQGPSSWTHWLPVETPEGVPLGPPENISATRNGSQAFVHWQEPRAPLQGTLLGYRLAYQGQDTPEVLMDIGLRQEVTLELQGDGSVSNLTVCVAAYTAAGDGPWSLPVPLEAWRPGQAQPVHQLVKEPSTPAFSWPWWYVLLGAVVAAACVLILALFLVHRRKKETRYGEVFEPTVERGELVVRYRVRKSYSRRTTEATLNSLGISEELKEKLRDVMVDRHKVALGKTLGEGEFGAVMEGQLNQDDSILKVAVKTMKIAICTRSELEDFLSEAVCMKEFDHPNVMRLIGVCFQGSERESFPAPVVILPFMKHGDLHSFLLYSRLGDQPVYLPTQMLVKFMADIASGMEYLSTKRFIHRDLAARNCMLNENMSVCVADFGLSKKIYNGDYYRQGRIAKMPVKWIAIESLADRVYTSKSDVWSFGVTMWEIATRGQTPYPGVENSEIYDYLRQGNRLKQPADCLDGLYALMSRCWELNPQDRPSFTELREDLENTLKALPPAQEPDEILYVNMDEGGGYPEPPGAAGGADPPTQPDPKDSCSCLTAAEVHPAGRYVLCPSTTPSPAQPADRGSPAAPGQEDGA
In assay [11] the target is Focal adhesion kinase 1 (Homo sapiens) (UniProt Q05397). The assay is described as follows: Binding affinity to human PTK2 at 200 nM by cell-based competition binding assay relative to control in presence of DTT.
Focal adhesion kinase 1 (Homo sapiens), sequence (Q05397 2-1052 limits assumed): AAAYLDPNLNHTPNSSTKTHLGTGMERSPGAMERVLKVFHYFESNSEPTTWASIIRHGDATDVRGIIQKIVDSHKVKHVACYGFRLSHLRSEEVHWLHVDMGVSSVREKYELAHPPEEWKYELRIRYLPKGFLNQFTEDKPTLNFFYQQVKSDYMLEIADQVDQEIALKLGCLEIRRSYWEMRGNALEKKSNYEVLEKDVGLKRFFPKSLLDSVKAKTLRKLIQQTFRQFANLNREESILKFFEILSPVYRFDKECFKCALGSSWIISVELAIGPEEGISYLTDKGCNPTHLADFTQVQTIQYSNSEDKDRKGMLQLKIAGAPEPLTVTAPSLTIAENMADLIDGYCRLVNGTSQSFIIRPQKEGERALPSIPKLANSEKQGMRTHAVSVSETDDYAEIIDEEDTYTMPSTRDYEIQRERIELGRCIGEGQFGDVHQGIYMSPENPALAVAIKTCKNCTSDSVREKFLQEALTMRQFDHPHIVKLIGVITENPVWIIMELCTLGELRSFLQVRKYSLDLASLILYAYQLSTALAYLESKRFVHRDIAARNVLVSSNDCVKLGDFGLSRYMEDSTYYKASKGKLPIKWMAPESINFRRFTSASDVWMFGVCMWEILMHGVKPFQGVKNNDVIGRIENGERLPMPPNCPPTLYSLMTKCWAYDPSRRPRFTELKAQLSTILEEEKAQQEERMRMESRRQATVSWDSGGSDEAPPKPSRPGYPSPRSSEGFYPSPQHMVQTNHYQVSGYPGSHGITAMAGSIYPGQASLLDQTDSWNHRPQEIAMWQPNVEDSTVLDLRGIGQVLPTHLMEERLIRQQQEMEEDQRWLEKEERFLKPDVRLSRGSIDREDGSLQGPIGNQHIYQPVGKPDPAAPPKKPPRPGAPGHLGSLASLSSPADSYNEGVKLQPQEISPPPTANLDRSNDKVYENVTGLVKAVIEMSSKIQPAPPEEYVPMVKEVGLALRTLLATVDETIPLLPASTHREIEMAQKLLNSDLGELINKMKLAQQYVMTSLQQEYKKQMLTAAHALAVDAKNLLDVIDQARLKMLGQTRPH
In assay [12] the target is Phosphatidylinositol 4,5-bisphosphate 3-kinase catalytic subunit gamma isoform (Homo sapiens) (UniProt P48736). Description: Binding affinity to human PIK3Cgamma at 200 nM by cell-based competition binding assay relative to control in presence of DTT.
Assay [13] deals with Tyrosine-protein kinase JAK2 (Homo sapiens) (UniProt O60674). Description: Binding affinity to human JAK2 kinase domain 2 at 50 nM by cell-based competition binding assay relative to control in presence of DTT. In outline: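 Competition binding screen (Ambit) across a panel of 90 kinases, scoring test ligand displacement of each kinase's binding relative to control. The screen ran under reducing conditions with 7.5 mM DTT.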
Tyrosine-protein kinase JAK2 (Homo sapiens), sequence (O60674 whole entry, the tested form may be a part): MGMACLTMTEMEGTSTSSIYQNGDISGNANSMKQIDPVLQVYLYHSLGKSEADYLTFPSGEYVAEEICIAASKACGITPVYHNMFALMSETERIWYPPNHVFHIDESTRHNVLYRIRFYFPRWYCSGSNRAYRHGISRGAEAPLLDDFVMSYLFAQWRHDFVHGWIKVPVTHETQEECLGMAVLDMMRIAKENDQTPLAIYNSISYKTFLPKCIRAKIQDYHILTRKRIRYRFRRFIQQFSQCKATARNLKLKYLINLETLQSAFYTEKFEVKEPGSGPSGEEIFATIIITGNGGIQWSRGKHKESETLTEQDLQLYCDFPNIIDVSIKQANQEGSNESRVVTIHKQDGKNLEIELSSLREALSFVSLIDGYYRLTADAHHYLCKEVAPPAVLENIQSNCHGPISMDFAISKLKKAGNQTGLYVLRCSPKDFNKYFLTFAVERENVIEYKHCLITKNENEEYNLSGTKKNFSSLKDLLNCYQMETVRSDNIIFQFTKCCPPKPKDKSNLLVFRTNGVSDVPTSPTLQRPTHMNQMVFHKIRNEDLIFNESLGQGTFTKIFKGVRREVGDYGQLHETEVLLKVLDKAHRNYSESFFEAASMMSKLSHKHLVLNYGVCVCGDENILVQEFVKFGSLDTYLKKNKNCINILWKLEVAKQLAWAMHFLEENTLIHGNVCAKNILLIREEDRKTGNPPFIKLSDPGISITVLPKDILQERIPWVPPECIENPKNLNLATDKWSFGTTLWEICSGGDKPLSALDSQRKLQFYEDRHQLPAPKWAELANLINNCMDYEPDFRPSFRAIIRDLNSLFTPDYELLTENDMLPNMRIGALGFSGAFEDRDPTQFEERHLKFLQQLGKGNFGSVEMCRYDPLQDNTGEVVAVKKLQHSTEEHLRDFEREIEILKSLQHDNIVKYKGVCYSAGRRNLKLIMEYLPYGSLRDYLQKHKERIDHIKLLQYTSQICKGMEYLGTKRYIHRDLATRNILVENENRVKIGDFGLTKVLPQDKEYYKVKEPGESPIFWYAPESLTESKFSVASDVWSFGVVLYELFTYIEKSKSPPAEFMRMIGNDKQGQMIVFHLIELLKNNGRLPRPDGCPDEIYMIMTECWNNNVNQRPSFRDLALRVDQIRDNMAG

*1 amine or outer side, *2 acyl side, *3 side chain or, on linkers, in order; H or OH if unused. Where a SMILES comes first, the peptide text is derived from it. Bridges are numbered along the chain shown (N, C = ends). [ ]: non-standard residue; d: D form. The star is where a group is joined. Staurosporine = CO[C@@H]1[C@H](N(C)*)C[C@H]2O[C@]1(C)n1c3ccccc3c3c4c(c5c6ccccc6n2c5c31)C(=O)NC4; Suc = O=C(CCC(=O)[*:2])[*:1]; Dap = NC[C@H](N)C(=O)O; βAla = NCCC(=O)O

Mitogen-activated protein kinase 3 (Homo sapiens), sequence (P27361 whole entry): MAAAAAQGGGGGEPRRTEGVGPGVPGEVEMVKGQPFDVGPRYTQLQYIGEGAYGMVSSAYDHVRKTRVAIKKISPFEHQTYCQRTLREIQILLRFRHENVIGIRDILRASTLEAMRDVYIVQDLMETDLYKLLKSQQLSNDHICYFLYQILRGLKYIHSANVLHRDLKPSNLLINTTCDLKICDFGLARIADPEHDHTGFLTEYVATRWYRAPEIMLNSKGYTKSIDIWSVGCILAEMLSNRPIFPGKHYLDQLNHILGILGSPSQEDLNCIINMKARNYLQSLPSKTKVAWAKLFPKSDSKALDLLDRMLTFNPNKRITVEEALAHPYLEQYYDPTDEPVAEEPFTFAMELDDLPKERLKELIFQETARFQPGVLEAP
Tyrosine-protein kinase ABL1 (Homo sapiens), sequence (P00519 whole entry): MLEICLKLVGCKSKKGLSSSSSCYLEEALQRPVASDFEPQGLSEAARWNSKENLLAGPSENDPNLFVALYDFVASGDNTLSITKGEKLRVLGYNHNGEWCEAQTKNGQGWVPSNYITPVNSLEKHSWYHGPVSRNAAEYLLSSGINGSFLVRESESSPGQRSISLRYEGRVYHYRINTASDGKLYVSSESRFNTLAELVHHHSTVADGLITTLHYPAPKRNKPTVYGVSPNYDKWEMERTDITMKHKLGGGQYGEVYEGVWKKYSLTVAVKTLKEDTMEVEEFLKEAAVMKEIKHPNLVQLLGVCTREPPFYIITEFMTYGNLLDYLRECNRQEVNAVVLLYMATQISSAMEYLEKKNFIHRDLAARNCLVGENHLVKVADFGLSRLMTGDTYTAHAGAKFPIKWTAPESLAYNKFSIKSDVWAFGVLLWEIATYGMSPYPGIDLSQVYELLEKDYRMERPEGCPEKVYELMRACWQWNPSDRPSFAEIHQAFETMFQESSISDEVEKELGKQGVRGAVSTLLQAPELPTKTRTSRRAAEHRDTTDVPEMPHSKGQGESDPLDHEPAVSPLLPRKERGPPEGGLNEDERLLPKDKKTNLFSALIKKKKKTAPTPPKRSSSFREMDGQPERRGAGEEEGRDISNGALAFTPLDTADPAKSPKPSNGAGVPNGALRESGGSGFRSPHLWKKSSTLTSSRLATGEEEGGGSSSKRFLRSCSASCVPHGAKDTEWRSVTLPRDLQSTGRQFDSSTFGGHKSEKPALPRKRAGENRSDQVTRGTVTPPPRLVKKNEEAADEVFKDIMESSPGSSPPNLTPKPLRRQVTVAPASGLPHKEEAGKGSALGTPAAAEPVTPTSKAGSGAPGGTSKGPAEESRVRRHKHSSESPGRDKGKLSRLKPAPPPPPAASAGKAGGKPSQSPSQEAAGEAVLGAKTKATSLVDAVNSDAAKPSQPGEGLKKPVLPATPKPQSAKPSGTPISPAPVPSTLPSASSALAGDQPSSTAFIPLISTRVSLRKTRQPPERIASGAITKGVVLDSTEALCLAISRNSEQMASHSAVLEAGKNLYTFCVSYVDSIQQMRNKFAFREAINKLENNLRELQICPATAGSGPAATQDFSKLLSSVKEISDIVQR

As for `CO[C@@H]1[C@H](N(C)C(=O)CCC(=O)NCCC(=O)NCCC(=O)NCCC(N)=O)C[C@H]2O[C@]1(C)n1c3ccccc3c3c4c(c5c6ccccc6n2c5c31)C(=O)NC4`, the Activity in [1] was determined as 68%; in assay [2], 69%; in assay [3], 54%; in [4], 72%; in assay [5], 100%; in [6], 18%. Further, the Activity in assay [7] amounted to 100%.
`CO[C@@H]1[C@H](N(C)C(=O)CCC(=O)NCCC(=O)NCCC(=O)NCCC(=O)NCCC(=O)NCCC(=O)NCCC(=O)NCCC(=O)N[C@H]2CSSC[C@@H](C(=O)NCC(N)=O)NC(=O)CNC(=O)[C@H](Cc3ccccc3)NC(=O)[C@H](C(C)C)NC(=O)[C@H](CCCNC(=N)N)NC(=O)[C@H](Cc3ccccc3)NC(=O)[C@H](C(C)C)NC2=O)C[C@H]2O[C@]1(C)n1c3ccccc3c3c4c(c5c6ccccc6n2c5c31)C(=O)NC4` ({Staurosporine-Suc-βAla-βAla-βAla-βAla-βAla-βAla-βAla}-CVFRVFGCG-NH2; disulfide 1-8): the Activity in [8] was 26%; in assay [9] it was 65%; in assay [10], 58%; in assay [11], 91%; in assay [12], 100%.
In the case of `CO[C@@H]1[C@H](N(C)C(=O)CCC(=O)NCCC(=O)NCCC(=O)NCCC(=O)NCCC(=O)NCCC(=O)NCCC(=O)NCCC(=O)N[C@H]2CNC(=O)C[C@@H](C(N)=O)NC(=O)CNC(=O)[C@H](Cc3ccccc3)NC(=O)[C@H](C(C)C)NC(=O)[C@H](CCCNC(=N)N)NC(=O)[C@H](Cc3ccccc3)NC(=O)[C@H](C(C)C)NC2=O)C[C@H]2O[C@]1(C)n1c3ccccc3c3c4c(c5c6ccccc6n2c5c31)C(=O)NC4` ({Staurosporine-Suc-βAla-βAla-βAla-βAla-βAla-βAla-βAla}-[Dap]VFRVFGD-NH2; lactam 1-8), in [13], the Activity worked out at 42%.
